1 compound from ChEMBL document CHEMBL3826935, “Synthesis and Pharmacology of (Pyridin-2-yl)methanol Derivatives as Novel and Selective Transient Receptor Potential Vanilloid 3 Antagonists” (J Med Chem, 2016) can be followed below.

The target in data set [1] is T1, Transient receptor potential cation channel subfamily V member 3 (Homo sapiens, UniProt Q8NET8).
T1 sequence (Q8NET8 whole entry): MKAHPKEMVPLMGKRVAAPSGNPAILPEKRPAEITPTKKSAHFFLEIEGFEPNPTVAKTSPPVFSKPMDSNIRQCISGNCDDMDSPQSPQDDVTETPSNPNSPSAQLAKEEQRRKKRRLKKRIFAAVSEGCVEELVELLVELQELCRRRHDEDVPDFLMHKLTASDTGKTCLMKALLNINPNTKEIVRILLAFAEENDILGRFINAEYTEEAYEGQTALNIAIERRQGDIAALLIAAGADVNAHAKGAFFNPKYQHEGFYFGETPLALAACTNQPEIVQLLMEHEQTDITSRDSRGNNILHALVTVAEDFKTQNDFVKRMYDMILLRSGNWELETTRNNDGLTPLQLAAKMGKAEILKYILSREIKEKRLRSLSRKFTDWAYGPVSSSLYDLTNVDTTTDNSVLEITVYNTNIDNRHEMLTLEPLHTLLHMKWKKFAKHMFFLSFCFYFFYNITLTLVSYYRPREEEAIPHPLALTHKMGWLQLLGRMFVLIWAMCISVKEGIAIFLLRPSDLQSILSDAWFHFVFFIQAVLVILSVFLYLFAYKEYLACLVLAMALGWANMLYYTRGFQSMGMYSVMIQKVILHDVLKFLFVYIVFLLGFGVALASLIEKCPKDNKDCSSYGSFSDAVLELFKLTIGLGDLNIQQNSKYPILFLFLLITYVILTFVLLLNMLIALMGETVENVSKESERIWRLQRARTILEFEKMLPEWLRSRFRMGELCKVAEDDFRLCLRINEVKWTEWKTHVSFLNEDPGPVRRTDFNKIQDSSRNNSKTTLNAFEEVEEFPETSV
In words: Antagonist activity at human TRPV3 expressed in recombinant HEK293 cells assessed as inhibition of 2-APB induced currents by patch-clamp electrophysiological assay. The class given is cell-based. For orientation: The patch-clamp technique gives a direct electrical read-out from membranes.

Data set [2] deals with Transient receptor potential cation channel subfamily V member 1 (Homo sapiens) (UniProt Q8NER1). Put plainly: Binding affinity to TRPV1 (unknown origin) at 10 uM. A digest of the protocol: (§1)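 Selectivity screen at 10 µM across CEREP and internal target panels. Readout is percent binding, with 50% as the threshold.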
Chain of Transient receptor potential cation channel subfamily V member 1 (Homo sapiens) (Q8NER1 whole entry): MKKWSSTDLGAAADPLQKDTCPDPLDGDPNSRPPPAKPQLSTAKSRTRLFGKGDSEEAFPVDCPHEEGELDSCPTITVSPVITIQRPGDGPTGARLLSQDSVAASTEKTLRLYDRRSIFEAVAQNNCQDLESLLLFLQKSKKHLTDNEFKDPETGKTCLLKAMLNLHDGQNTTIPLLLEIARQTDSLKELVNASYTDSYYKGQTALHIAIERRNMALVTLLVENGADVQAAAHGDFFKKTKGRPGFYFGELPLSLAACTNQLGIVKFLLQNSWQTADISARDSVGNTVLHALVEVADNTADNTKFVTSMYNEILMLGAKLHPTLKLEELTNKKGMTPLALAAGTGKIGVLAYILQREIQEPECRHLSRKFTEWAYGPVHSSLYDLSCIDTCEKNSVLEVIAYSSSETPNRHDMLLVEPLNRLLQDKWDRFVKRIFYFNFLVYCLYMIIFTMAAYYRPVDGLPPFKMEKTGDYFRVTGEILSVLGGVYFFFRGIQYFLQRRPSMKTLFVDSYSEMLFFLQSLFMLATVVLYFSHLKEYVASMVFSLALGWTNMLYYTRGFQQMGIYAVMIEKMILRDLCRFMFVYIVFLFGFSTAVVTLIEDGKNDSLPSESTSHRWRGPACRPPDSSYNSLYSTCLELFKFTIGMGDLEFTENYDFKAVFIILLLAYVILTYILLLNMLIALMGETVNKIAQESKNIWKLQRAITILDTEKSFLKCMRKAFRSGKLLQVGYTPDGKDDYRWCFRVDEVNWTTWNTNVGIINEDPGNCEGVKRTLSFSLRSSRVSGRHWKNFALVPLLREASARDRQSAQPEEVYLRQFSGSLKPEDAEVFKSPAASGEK
Data set [3] concerns the target Sodium channel protein type 5 subunit alpha (Homo sapiens, UniProt Q14524). In words: Binding affinity to Nav1.5 (unknown origin) at 10 uM. A digest of the protocol: as §1
Data set [4] addresses Sodium channel protein type 10 subunit alpha (Homo sapiens) (UniProt Q9Y5Y9). In words: Binding affinity to Nav1.8 (unknown origin) at 10 uM. A digest of the protocol: as §1
The target of data set [5] is Voltage-dependent L-type calcium channel subunit alpha-1C (Homo sapiens, UniProt Q13936). Put plainly: Binding affinity to Cav1.2 (unknown origin) at 10 uM. In a few lines: as §1
Chain of Voltage-dependent L-type calcium channel subunit alpha-1C (Q13936 whole entry): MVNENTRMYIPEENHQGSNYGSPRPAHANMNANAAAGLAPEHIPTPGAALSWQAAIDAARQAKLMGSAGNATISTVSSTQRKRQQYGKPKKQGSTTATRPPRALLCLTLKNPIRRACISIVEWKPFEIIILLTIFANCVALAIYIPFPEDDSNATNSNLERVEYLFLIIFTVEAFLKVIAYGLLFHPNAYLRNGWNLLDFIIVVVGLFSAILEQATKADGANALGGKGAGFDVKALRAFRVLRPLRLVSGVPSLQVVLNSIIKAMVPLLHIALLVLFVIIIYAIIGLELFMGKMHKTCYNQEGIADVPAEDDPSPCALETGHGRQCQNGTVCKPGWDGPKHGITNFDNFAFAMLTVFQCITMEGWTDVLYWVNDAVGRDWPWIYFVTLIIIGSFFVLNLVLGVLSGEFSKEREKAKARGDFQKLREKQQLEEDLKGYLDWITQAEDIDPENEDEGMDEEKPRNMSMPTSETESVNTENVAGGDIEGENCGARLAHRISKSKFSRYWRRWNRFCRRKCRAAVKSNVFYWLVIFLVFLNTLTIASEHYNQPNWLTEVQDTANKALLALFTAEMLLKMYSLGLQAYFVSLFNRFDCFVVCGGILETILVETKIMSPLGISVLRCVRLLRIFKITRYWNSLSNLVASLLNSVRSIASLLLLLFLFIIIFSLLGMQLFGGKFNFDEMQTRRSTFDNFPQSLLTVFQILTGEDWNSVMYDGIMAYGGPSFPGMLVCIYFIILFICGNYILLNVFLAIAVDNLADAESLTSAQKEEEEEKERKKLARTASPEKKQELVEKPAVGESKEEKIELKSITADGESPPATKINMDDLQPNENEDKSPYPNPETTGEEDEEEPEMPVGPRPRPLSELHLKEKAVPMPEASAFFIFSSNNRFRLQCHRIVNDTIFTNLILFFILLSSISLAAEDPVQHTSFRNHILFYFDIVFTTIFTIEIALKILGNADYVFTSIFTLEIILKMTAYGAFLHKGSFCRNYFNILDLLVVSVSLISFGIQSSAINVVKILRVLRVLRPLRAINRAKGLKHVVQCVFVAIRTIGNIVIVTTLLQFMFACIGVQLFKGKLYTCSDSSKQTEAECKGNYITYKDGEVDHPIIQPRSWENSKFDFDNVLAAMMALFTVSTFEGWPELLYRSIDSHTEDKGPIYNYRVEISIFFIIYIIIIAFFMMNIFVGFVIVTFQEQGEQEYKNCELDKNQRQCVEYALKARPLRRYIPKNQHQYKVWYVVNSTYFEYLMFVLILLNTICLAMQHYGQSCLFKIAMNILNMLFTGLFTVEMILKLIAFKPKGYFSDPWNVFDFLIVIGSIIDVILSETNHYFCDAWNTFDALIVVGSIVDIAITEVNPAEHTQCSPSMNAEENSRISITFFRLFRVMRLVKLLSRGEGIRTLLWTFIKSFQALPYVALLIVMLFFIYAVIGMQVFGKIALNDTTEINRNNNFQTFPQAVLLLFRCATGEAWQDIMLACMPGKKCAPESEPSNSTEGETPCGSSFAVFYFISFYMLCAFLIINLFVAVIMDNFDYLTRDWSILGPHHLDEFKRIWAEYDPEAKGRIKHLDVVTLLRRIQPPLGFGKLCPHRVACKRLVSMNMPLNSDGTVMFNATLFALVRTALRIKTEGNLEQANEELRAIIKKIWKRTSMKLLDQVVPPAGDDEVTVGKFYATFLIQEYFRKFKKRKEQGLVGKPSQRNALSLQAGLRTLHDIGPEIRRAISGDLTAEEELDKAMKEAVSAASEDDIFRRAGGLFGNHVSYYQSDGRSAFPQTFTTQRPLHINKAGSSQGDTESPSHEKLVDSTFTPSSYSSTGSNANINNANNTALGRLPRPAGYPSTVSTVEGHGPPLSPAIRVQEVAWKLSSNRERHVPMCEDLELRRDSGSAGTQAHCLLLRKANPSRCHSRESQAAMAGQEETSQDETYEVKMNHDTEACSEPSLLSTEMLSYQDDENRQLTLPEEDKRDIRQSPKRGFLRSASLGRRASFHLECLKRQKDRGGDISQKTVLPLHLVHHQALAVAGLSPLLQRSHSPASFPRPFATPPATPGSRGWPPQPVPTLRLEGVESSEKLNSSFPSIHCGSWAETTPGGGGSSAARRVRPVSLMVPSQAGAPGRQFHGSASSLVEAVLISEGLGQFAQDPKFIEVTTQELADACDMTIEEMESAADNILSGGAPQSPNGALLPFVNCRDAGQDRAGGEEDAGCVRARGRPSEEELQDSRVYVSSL
The target of data set [6] is Voltage-dependent T-type calcium channel subunit alpha-1H (Homo sapiens) (UniProt O95180). In words: Binding affinity to Cav3.2 (unknown origin) at 10 uM. In a few lines: as §1
A short description of data set [7]: Half life in rat at 1 mg/kg, iv. Format: ADME, organism-based. The note with it: in vivo. In a few lines: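 Rat pharmacokinetics: iv dose 1 mg/kg; po dose 1 or 2 mg/kg depending on compound. AUC taken over 0–8 h. Unbound parameters calculated using plasma free fraction.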
Data set [8] has as its system Rattus norvegicus. In words: Antiallodynic activity in po dosed sciatic nerve ligation Sprague-Dawley rat model of neuropathic pain assessed as attenuation of mechanical allodynia induced by von Frey hair stimulation to the ipsilateral hind paw. The class given is functional, organism-based. In a few lines: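 Rat neuropathic pain models dosed orally. Mechanical allodynia measured by von Frey stimulation of the injured ipsilateral paw, with a 15 g threshold taken as maximal possible effect and results expressed as %MPE. Vehicle 10% DMSO in PEG; n = 6 per group.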

Data set [9] deals with Rattus norvegicus. In words: Antiallodynic activity in Sprague-Dawley rat reserpine model of central pain assessed as increase in reserpine induced muscle pressure threshold at 10 to 100 mg/kg, po measured at 1 hr post dosing. The class given is functional, organism-based.
The test system of data set [10] is Rattus norvegicus. In words: Toxicity in chronic constriction injury Sprague-Dawley rat model of neuropathic pain assessed as behavioral changes at 10 to 100 mg/kg, po. The class given is organism-based. The conditions noted are these: in vivo.
Data set [11] deals with Rattus norvegicus. In words: Toxicity in sciatic nerve ligation Sprague-Dawley rat model of neuropathic pain assessed as behavioral changes at 10 to 100 mg/kg, po. Format: organism-based. The note with it: in vivo.
Data set [12] deals with Rattus norvegicus. Put plainly: Toxicity in Sprague-Dawley rat reserpine model of central pain assessed as overt impairments at 10 to 100 mg/kg, po. Format: organism-based. The note with it: in vivo.
Data set [13] addresses T2, Transient receptor potential cation channel subfamily V member 3 (Homo sapiens) (UniProt Q8NET8).
T2 sequence (whole entry): T1 sequence (Q8NET8 whole entry)
In words: Binding affinity to TRPV3 (unknown origin) at 10 uM.

Data set [14] can be described thus: Fraction unbound in human plasma. Format: ADME, cell-free.

Where only a bound is given, the exact number is not on record here.

Chain of Sodium channel protein type 10 subunit alpha (Homo sapiens) (Q9Y5Y9 whole entry, looked up): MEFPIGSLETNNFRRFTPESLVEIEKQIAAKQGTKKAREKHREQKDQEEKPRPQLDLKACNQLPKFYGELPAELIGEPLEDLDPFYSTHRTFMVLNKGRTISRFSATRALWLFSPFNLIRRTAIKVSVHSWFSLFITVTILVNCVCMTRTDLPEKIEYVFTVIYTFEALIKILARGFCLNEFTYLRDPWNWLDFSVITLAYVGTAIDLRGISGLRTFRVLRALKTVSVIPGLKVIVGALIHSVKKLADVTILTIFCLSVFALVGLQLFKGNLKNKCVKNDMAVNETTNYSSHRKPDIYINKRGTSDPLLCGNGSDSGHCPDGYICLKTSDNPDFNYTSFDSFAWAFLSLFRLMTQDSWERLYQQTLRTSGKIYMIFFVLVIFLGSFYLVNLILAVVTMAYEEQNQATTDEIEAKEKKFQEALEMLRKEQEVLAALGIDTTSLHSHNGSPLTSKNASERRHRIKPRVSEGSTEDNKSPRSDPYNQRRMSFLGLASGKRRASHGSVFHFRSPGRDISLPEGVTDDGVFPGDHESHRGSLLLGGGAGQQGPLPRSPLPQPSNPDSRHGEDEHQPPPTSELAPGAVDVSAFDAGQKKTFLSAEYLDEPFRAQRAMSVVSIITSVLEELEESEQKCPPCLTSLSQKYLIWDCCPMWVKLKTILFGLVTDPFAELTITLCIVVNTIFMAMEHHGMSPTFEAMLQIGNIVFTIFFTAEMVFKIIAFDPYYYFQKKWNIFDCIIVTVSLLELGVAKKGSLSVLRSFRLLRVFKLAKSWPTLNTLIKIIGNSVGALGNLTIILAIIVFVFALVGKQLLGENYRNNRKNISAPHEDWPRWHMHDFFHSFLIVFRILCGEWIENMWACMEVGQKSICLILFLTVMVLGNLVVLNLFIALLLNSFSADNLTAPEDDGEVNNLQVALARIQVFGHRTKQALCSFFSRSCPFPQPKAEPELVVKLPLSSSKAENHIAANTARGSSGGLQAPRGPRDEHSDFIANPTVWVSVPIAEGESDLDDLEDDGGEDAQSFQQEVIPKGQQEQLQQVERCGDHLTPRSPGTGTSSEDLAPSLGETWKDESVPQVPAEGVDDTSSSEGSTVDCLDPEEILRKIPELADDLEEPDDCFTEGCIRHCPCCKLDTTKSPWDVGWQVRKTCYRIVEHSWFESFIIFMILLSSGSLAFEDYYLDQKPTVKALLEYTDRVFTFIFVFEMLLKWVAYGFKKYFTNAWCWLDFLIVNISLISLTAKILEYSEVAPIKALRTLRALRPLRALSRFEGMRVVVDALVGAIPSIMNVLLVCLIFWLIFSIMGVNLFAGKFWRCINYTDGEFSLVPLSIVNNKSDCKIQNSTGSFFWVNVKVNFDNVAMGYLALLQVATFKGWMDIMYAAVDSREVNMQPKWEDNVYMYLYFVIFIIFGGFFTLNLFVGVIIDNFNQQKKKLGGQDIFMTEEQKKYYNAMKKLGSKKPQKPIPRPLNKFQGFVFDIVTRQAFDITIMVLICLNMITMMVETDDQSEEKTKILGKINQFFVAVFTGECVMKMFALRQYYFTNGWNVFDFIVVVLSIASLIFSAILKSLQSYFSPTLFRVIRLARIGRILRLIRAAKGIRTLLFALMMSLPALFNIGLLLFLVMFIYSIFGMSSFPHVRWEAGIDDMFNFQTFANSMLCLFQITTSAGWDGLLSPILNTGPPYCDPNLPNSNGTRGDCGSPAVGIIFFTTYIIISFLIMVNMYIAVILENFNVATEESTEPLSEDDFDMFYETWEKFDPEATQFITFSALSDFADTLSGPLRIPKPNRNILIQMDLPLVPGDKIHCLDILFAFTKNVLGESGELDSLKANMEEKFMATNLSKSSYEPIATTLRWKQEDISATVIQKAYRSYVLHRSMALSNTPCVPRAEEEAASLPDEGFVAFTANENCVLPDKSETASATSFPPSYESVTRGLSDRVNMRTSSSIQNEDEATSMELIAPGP

Usually IC50 stands for the point on the concentration scale where inhibition reaches its midpoint. A word on the half-life: it is how long it takes for the measured level to halve. Lower therefore signals fast loss. For orientation: fraction unbound means free concentration divided by total concentration. Consider `C[C@]1(O)C[C@](c2cc(C(F)(F)F)ccn2)([C@H](O)c2ccccn2)C1` (mixture of isomers), for which the IC50 in [1] is 0.38 µM. Moreover, the Activity was less than 50% in data set [2]; less than 50% in data set [3]; less than 50% in data set [4]; less than 50% in data set [5]; less than 50% in data set [6]; “Dose-dependent effect” in the data set on Rattus norvegicus [8]. The Activity entry was “Dose-dependent effect” in the data set on Rattus norvegicus [9]; “Non-toxic” in the data set on Rattus norvegicus [10]; “Non-toxic” in the data set on Rattus norvegicus [11]; “Non-toxic” in the data set with Rattus norvegicus [12]; greater than 50% in data set [13]. In data set [7], this compound showed a half-life of 30 min. The EC50 in the data set on Rattus norvegicus [8] was determined as 11 µmol. In addition, the fraction unbound in data set [14] came out at 0.89.
